Results taken from ChEMBL document CHEMBL2390866, “Novel pyrimidoazepine analogs as serotonin 5-HT(2A) and 5-HT(2C) receptor ligands for the treatment of obesity” (Eur J Med Chem, 2013).

Columns and labels:
[1] = molecular target: T1, 5-hydroxytryptamine receptor 2A (Homo sapiens, UniProt P28223); test: Displacement of [3H]-ketanserin from human recombinant 5HT-2A receptor expressed in CHOK1 cell membranes after 60 mins; parameters: species or system CHO-K1
Summary of the method: (§1)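 Buffer was 50 mM Tris-HCl pH 7.4 with 5 mM CaCl2 and 0.1% ascorbic acid. Test compound added at a range of concentrations.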

[2] = molecular target: T2, 5-hydroxytryptamine receptor 2C (Homo sapiens, UniProt P28335); test: Displacement of [3H]-mesulergine from human recombinant 5HT-2C receptor expressed in CHOK1 cell membranes after 30 mins; parameters: species or system CHO-K1
T2 sequence (P28335 whole entry): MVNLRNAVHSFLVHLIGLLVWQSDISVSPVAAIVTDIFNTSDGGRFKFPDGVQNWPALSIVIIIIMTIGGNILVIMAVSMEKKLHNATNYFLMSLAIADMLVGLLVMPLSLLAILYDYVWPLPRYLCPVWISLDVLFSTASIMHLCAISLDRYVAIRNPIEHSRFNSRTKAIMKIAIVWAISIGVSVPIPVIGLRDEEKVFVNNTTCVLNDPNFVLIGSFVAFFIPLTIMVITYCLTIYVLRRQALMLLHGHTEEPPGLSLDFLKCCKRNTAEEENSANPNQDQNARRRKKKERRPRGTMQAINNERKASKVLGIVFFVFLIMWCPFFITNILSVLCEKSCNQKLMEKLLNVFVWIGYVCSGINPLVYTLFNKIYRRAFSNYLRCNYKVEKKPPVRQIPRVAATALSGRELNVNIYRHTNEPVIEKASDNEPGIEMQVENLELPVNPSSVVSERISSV
Summary of the method: (§2)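 Frozen CHO-K1 membranes expressing recombinant human 5-HT2C incubated with 1 nM [3H]mesulergine in 50 mM Tris-HCl pH 7.4 containing 0.1% ascorbic acid and pargyline. Mianserin defined nonspecific binding.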

[3] = molecular target: T3, 5-hydroxytryptamine receptor 2C (Homo sapiens) (UniProt P28335); test: Displacement of [3H]-mesulergine from human recombinant 5HT-2C receptor expressed in CHOK1 cell membranes at 10 uM after 30 mins relative to control; conditions: CHO-K1; summary of the method: as §2
T3 sequence (whole entry): T2 sequence (P28335 whole entry)

[4] = molecular target: T1, 5-hydroxytryptamine receptor 2A; test: Displacement of [3H]-ketanserin from human recombinant 5HT-2A receptor expressed in CHOK1 cell membranes at 10 uM after 60 mins relative to control; conditions: CHO-K1; summary of the method: as §1
[5] = molecular target: T1, 5-hydroxytryptamine receptor 2A; test: Antagonist activity at serotonin-activated human recombinant 5HT-2A receptor expressed in HEK293 cells assessed as decrease in intracellular calcium level after 5 mins measured for 1 min by fluorescence assay; type: functional, cell-based; conditions: read-out: EC50 (the source's name)
Summary of the method: (§3)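 Cells were washed with HBSS/20 mM HEPES, then loaded 50 min with Fluo-4 NW dye in HBSS with 2.5 mM probenecid. Compound was added for 5 min at 37 °C, then serotonin; fluorescence followed 1 min. Run in duplicate or quadruplicate, repeated several times; IC50 by nonlinear regression.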

[6] = molecular target: T2, 5-hydroxytryptamine receptor 2C; test: Agonist activity at serotonin-activated human recombinant 5HT-2C receptor expressed in HEK293 cells assessed as increase in intracellular calcium level after 5 mins measured for 1 min by fluorescence assay; type: functional, cell-based
Mus musculus [7] = test: Antiobesity activity in C57BL/6 mouse assessed as inhibition of body weight gain at 50 mg/kg, ip measured after 2 to 12 hrs relative to vehicle-treated control; type: functional; conditions: C57BL/6, ip, route intraperitoneal
Mus musculus [8] = test: Antiobesity activity in C57BL/6 mouse assessed as inhibition of food intake at 50 mg/kg, ip measured after 2 to 12 hrs relative to vehicle-treated control; type: functional; conditions: C57BL/6, ip, route intraperitoneal
Summary of the method: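 Male mice were acclimated 1 week at 23 ± 3 °C and 50 ± 20% humidity, then fasted 24 h. They were dosed once intraperitoneally with vehicle or compound: 50 mg/kg in C57BL/6, or 12.5, 25 or 50 mg/kg in B6.V-Lep^ob/J. Food intake was measured at 2, 6 and 12 h versus vehicle control.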

[9] = molecular target: T2, 5-hydroxytryptamine receptor 2C; test: Antagonist activity at serotonin-activated human recombinant 5HT-2C receptor expressed in HEK293 cells assessed as decrease in intracellular calcium level after 5 mins measured for 1 min by fluorescence assay; type: functional, cell-based; conditions: read-out: EC50 (the source's name)
Summary of the method: as §3, with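 “Intracellular calcium read on HEK293 cells stably expressing human receptor, seeded 10,000 cells/well and grown 24 h at 37 °C, 5% CO2. Cells” for “Cells”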

T1 sequence (P28223 whole entry): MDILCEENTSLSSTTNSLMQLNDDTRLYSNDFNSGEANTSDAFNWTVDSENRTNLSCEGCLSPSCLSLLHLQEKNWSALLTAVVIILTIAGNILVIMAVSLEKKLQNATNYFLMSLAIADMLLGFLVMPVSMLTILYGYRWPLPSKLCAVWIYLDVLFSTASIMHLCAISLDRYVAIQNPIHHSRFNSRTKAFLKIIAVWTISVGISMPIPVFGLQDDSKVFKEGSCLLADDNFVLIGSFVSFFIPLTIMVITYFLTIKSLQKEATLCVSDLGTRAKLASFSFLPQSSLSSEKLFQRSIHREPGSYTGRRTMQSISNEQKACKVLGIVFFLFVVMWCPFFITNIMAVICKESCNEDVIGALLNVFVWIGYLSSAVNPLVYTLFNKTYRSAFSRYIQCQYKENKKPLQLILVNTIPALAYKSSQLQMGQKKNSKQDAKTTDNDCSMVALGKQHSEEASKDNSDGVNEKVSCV

| IC50 [1] [nM] | IC50 [2] [nM] | inhibition [3] [%] | inhibition [4] [%] | IC50 [5] [nM] | IC50 [9] [nM] | SMILES | EC50 [6] [µM] | inhibition in vivo at 50 mg/kg (Mus musculus [7]) [%] | inhibition in vivo at 50 mg/kg (Mus musculus [8]) [%] |
| --- | --- | --- | --- | --- | --- | --- | --- | --- | --- |
| 24.2 | 85.8 | 100 | 100 |  |  | CN1CCN(c2nc(Nc3ccc(F)cc3)c3cn[nH]c3n2)CC1 |  |  |  |
| 6580 | > 10000 | 41 | 60 |  |  | C=CCNc1nc(Nc2ccc(F)cc2)c2cn[nH]c2n1 |  |  |  |
| 350 | 1080 | 85 | 100 |  |  | COc1cccc(Nc2nc(N3CCN(c4ccc(F)cc4)CC3)nc3[nH]ncc23)c1 |  |  |  |
| 4530 | 3310 | 76 | 84 |  |  | CCN(CC)c1nc(Nc2ccc(F)cc2)c2cn[nH]c2n1 |  |  |  |
| 3670 | 1500 | 86 | 83 |  |  | CC1CCN(c2nc(Nc3ccc(F)cc3)c3cn[nH]c3n2)CC1 |  |  |  |
| 163 | 494 | 97 | 100 |  |  | OCCN1CCN(c2nc(Nc3ccc(F)cc3)c3cn[nH]c3n2)CC1 |  |  |  |
| 947 | 5830 | 66 | 93 |  |  | Cc1ccc(CNc2nc(Nc3ccc(F)cc3)c3cn[nH]c3n2)cc1 |  |  |  |
| 27.2 | 416 | 88 | 100 |  |  | Fc1ccc(Nc2nc(N3CCN(c4ccccc4)CC3)nc3[nH]ncc23)cc1 |  |  |  |
| 52.2 | 836 | 96 | 100 |  |  | Fc1ccc(Nc2nc(N3CCN(Cc4ccccc4)CC3)nc3[nH]ncc23)cc1 |  |  |  |
| 5870 | 3820 | 67 | 75 |  |  | CC1CC(C)CN(c2nc(Nc3ccc(F)cc3)c3cn[nH]c3n2)C1 (configuration not stated) |  |  |  |
| 4880 | 4030 | 66 | 79 |  |  | CN(C)c1nc(Nc2ccc(F)cc2)c2cn[nH]c2n1 |  |  |  |
| 28.8 | 29.4 | 100 | 100 |  |  | CN1CCN(c2nc(Nc3ccc(Cl)cc3)c3cn[nH]c3n2)CC1 |  |  |  |
| 696 | 1180 | 86 | 92 |  |  | COc1ccc(Nc2nc(N3CCN(c4ccc(F)cc4)CC3)nc3[nH]ncc23)cc1 |  |  |  |
| 17.9 | 148 | 96 | 94 |  |  | Fc1ccc(Nc2nc(N3CCN(c4ccc(F)cc4)CC3)nc3[nH]ncc23)cc1 |  |  |  |
| 4500 | > 10000 | 35 | 72 |  |  | Fc1ccc(Nc2nc(NC3CCCC3)nc3[nH]ncc23)cc1 |  |  |  |
| 9.1 | 7.8 | 100 | 100 |  |  | COc1cccc(Nc2nc(N3CCN(C)CC3)nc3[nH]ncc23)c1 |  |  |  |
| 9740 | > 10000 | 35 | 51 |  |  | Fc1ccc(Nc2nc(NCCN3CCOCC3)nc3[nH]ncc23)cc1 |  |  |  |
| 1270 | 2590 | 82 | 85 |  |  | Fc1ccc(Nc2nc(NCc3ccccc3)nc3[nH]ncc23)cc1 |  |  |  |
| 2620 | 2070 | 81 | 83 |  |  | Fc1ccc(Nc2nc(N3CCOCC3)nc3[nH]ncc23)cc1 |  |  |  |
| 2200 | 1300 | 89 | 86 |  |  | Fc1ccc(Nc2nc(N3CCCCC3)nc3[nH]ncc23)cc1 |  |  |  |
| 25.1 | 86.9 | 100 | 100 |  |  | CN1CCN(c2nc(Nc3ccccc3)c3cn[nH]c3n2)CC1 |  |  |  |
| 1380 | 1730 | 78 | 93 |  |  | COc1ccccc1N1CCN(c2nc(Nc3ccc(F)cc3)c3cn[nH]c3n2)CC1 |  |  |  |
| 5280 | > 10000 | 28 | 67 |  |  | COCCCNc1nc(Nc2ccc(F)cc2)c2cn[nH]c2n1 |  |  |  |
| > 10000 | 7790 | 51 | 49 |  |  | CNc1nc(Nc2ccc(F)cc2)c2cn[nH]c2n1 |  |  |  |
| 3670 | 5710 | 62 | 73 |  |  | Fc1ccc(Nc2nc(NC3CCCCC3)nc3[nH]ncc23)cc1 |  |  |  |

Second part, the molecule before the results:

| SMILES | IC50 [1] [nM] | IC50 [2] [nM] | inhibition [3] [%] | inhibition [4] [%] | IC50 [5] [nM] | IC50 [9] [nM] | EC50 [6] [µM] | inhibition in vivo at 50 mg/kg (Mus musculus [7]) [%] | inhibition in vivo at 50 mg/kg (Mus musculus [8]) [%] |
| --- | --- | --- | --- | --- | --- | --- | --- | --- | --- |
| CCCNc1nc(Nc2ccccc2)c2cn[nH]c2n1 | > 10000 | > 10000 | 29 | 30 |  |  |  |  |  |
| CNc1nc(N2CCN(C)CC2)nc2c1CCNCC2 | > 10000 | > 10000 |  |  | 1200 |  |  |  |  |
| CN1CCN(c2nc3c(c(N4CCOCC4)n2)CCNCC3)CC1 | > 10000 | > 10000 |  |  |  |  | 9.6 |  |  |
| c1ccc(Cc2nc3c(c(N4CCSCC4)n2)CCNCC3)cc1 | 1270 | 333 |  |  | 96.3 |  |  | 12 | 18.4 |
| COc1ccc(Nc2nc(Cc3ccccc3)nc3c2CCNCC3)cc1 | 57.4 | 269 |  |  |  |  |  |  |  |
| CN1CCN(c2ncc3c(n2)CCNCC3)CC1 | > 10000 | > 10000 |  |  |  |  |  |  |  |
| CCNc1nc(N2CCN(C)CC2)nc2c1CCNCC2 | > 10000 | > 10000 |  |  |  |  | > 10 |  |  |
| CN1CCN(c2nc3c(c(N(C)C)n2)CCNCC3)CC1 | > 10000 | > 10000 |  |  |  |  | 1.2 | 12.2 | 12.5 |
| Fc1ccc(Nc2nc(Cc3ccccc3)nc3c2CCNCC3)cc1 | 1.95 | 8.5 |  |  |  | 2.6 |  |  |  |
| CCN(CC)c1nc(Nc2ccc(Cl)cc2)c2cn[nH]c2n1 | 1890 | 991 | 80 | 86 |  |  |  |  |  |
| CCN(CC)c1nc(Nc2cccc(OC)c2)c2cn[nH]c2n1 | 2080 | 5420 | 61 | 87 |  |  |  |  |  |
| COc1nc(N2CCN(C)CC2)nc2c1CCNCC2 | > 10000 | > 10000 |  |  |  |  |  |  |  |
| CN1CCN(c2nc3c(c(N4CCSCC4)n2)CCNCC3)CC1 | > 10000 | > 10000 |  |  | 687 |  | > 10 | -15 | 2.1 |
| CCNc1nc(Nc2ccccc2)c2cn[nH]c2n1 | > 10000 | > 10000 | 15 | 6 |  |  |  |  |  |
| OCCCNc1nc(Nc2ccc(F)cc2)c2cn[nH]c2n1 | > 10000 | > 10000 | 5 | 26 |  |  |  |  |  |
| CCN(CC)c1nc(Nc2ccc(C)c(C)c2)c2cn[nH]c2n1 | 2750 | 8490 | 52 | 85 |  |  |  |  |  |
| CCNc1nc(Nc2ccc(F)cc2)c2cn[nH]c2n1 | > 10000 | > 10000 | 23 | 39 |  |  |  |  |  |
| COc1cccc(Nc2nc(N3CCN(C)CC3)nc3c2CCNCC3)c1 | > 10000 | 2850 |  |  |  | 2300 |  |  |  |
| CN1CCN(c2nc3c(c(OCc4ccco4)n2)CCNCC3)CC1 | 2630 | 1260 |  |  |  |  |  |  |  |
| CCN(CC)c1nc(Nc2ccccc2C)c2cn[nH]c2n1 | 4580 | 242 | 88 | 66 |  |  |  |  |  |
| CN1CCc2nc(N3CCN(C)CC3)nc(Nc3ccc(F)cc3)c2CC1 | 684 | 779 |  |  |  |  |  |  |  |
| CCN(CC)c1nc(N2CCN(C)CC2)nc2c1CCNCC2 | > 10000 | > 10000 |  |  | 2900 |  |  | 9.01 | 4.17 |
| COCCNc1nc(Nc2ccc(F)cc2)c2cn[nH]c2n1 | > 10000 | > 10000 | 18 | 25 |  |  |  |  |  |
